Data on six molecules can be found in ChEMBL document CHEMBL5143562, “α-Synuclein Aggregation Inhibitory Prunolides and a Dibrominated β-Carboline Sulfamate from the Ascidian Synoicum prunum” (J Nat Prod, 2022).

The source made the active and inactive calls. The rule behind the calls is not given here.

One experiment concerns the target Alpha-synuclein (Homo sapiens) (UniProt P37840). Nature of the experiment: Inhibition of alpha-Synuclein (unknown origin) aggregation assessed as time difference in midpoint of aggregation at compound to protein molar ratio of 1:1 incubated for 36 hrs under shaking condition and measured every 6 hrs by Thioflavin T based fluorescence assay relative to control.
Conditions: not given
In short, it runs like this: (§1)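 Wells held 80 µM α-syn, 50 µM ThT (from 5 mM stock in glycine-NaOH pH 8.0), 80–400 µM compound, saline Tris buffer and a teflon ball. Shaken at 100 rpm, 37 °C, 36 h. Fluorescence (ex 460/em 500 nm) read every 6 h, triplicates. Protein-only wells set 100% aggregation. Percent inhibition taken at end; t50 is the shift in h of the aggregation midpoint.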
As for `O=C1C=C(c2ccc(O)cc2)[C@]2(O1)O[C@]1(OC(=O)C=C1c1ccc(O)c(Br)c1)C(c1ccc(O)cc1)=C2c1ccc(O)cc1`, the TIME turned out to be 1 h.

Turning to `O=C1C=C(c2ccc(O)cc2)[C@]2(O1)O[C@@]1(OC(=O)C=C1c1ccc(O)cc1)C(c1ccc(O)cc1)=C2c1ccc(O)cc1`, the TIME is 0 h.

As to `O=C(O[C@@H]1Cc2c(O)cc(O)cc2O[C@@H]1c1cc(O)c(O)c(O)c1)c1cc(O)c(O)c(O)c1`, the TIME worked out at 9.4 h.

A further experiment has the same target. Nature of the experiment: Binding affinity to alpha-Synuclein (unknown origin) at compound to protein molar ratio of 5:1 incubated for 3 hrs by mass spectroscopy analysis.
Conditions: not given
The procedure, abridged: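 α-Syn (10 µM) in 10 mM ammonium acetate. Compound (100 µM, in methanol) added at 5:1 ligand:protein and kept 3 h at rt. Positive-mode HRESIMS, calibrated with sodium trifluoroacetate. Spectra inspected for extra peaks of protein–ligand complexes; scored yes/no.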
For the molecule `O=C1C=C(c2ccc(O)c(Br)c2)[C@]2(O1)O[C@]1(OC(=O)C=C1c1ccc(O)c(Br)c1)C(c1ccc(O)c(Br)c1)=C2c1ccc(O)c(Br)c1`, the outcome was Active.

Take `O=C1C=C(c2ccc(O)cc2)[C@]2(O1)O[C@]1(OC(=O)C=C1c1ccc(O)c(Br)c1)C(c1ccc(O)cc1)=C2c1ccc(O)cc1`: the outcome was Active.

Take `O=C1C=C(c2cc(Br)c(O)c(Br)c2)[C@]2(O1)O[C@]1(OC(=O)C=C1c1cc(Br)c(O)c(Br)c1)C(c1ccc(O)c(Br)c1)=C2c1ccc(O)cc1`: the outcome was Active.

With `O=C1C=C(c2ccc(O)cc2)[C@]2(O1)O[C@@]1(OC(=O)C=C1c1ccc(O)cc1)C(c1ccc(O)cc1)=C2c1ccc(O)cc1`, the outcome was Active.

For the molecule `O=C1C=C(c2cc(Br)c(O)c(Br)c2)[C@]2(O1)O[C@]1(OC(=O)C=C1c1ccc(O)cc1)C(c1ccc(O)c(Br)c1)=C2c1ccc(O)cc1`, the result was Active.

For `O=C(O[C@@H]1Cc2c(O)cc(O)cc2O[C@@H]1c1cc(O)c(O)c(O)c1)c1cc(O)c(O)c(O)c1`, the result was Active.

The target is the same in the next experiment. Put plainly: Inhibition of alpha-Synuclein (unknown origin) aggregation at compound to protein molar ratio of 5:1 incubated for 36 hrs under shaking condition and measured every 6 hrs by Thioflavin T based fluorescence assay relative to control. To be noted: concentration not given here. The procedure, abridged: as §1
On to `O=C1C=C(c2ccc(O)cc2)[C@]2(O1)O[C@]1(OC(=O)C=C1c1ccc(O)c(Br)c1)C(c1ccc(O)cc1)=C2c1ccc(O)cc1`, for which the inhibition is 97.6%.

On to `O=C1C=C(c2ccc(O)cc2)[C@]2(O1)O[C@@]1(OC(=O)C=C1c1ccc(O)cc1)C(c1ccc(O)cc1)=C2c1ccc(O)cc1`, for which the inhibition was 51.5%.

For `O=C(O[C@@H]1Cc2c(O)cc(O)cc2O[C@@H]1c1cc(O)c(O)c(O)c1)c1cc(O)c(O)c(O)c1`, the inhibition turned out to be 98.9%.

The test system of a further experiment is Staphylococcus aureus. Nature of the experiment: Antibacterial activity against methicillin-resistant Staphylococcus aureus ATCC 43300 assessed as inhibition of bacterial growth measured after 18 hrs by resazurin based fluorescent plate reader. The experiment is classed as functional, organism-based. To be noted: ATCC 43300, 18 h. In short, it runs like this: (§2)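 Broth microdilution in lysogeny broth; overnight culture (16-18 h, 37.5 °C) adjusted to 5 × 10^5 CFU/mL inoculum. DMSO stocks serially diluted 1:2 (ten-fold series); fusidic acid positive and 5% DMSO negative controls. Plates shaken at 100 rpm, 18 h at 37.5 °C, then 704 µM resazurin added (stock), further 1 h; fluorescence ex 544/em 590 nm.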
Turning to `O=C1C=C(c2ccc(O)cc2)[C@]2(O1)O[C@]1(OC(=O)C=C1c1ccc(O)c(Br)c1)C(c1ccc(O)cc1)=C2c1ccc(O)cc1`, the IC50 is > 10 µM.

Consider `O=C1C=C(c2cc(Br)c(O)c(Br)c2)[C@]2(O1)O[C@]1(OC(=O)C=C1c1cc(Br)c(O)c(Br)c1)C(c1ccc(O)c(Br)c1)=C2c1ccc(O)cc1`, for which the IC50 is 11.6 µM.

On to `O=C1C=C(c2ccc(O)cc2)[C@]2(O1)O[C@@]1(OC(=O)C=C1c1ccc(O)cc1)C(c1ccc(O)cc1)=C2c1ccc(O)cc1`, for which the IC50 is > 10 µM.

`O=C1C=C(c2cc(Br)c(O)c(Br)c2)[C@]2(O1)O[C@]1(OC(=O)C=C1c1ccc(O)cc1)C(c1ccc(O)c(Br)c1)=C2c1ccc(O)cc1`: the IC50 was > 10 µM.

A further experiment has as its system Staphylococcus aureus. Put plainly: Antibacterial activity against methicillin-sensitive Staphylococcus aureus ATCC 25923 assessed as inhibition of bacterial growth measured after 18 hrs by resazurin based fluorescent plate reader. The experiment is classed as functional, organism-based. As to conditions: ATCC 25923, 18 h. In short, it runs like this:
as §2
For the molecule `O=C1C=C(c2ccc(O)cc2)[C@]2(O1)O[C@]1(OC(=O)C=C1c1ccc(O)c(Br)c1)C(c1ccc(O)cc1)=C2c1ccc(O)cc1`, the IC50 is > 10 µM.

Take `O=C1C=C(c2cc(Br)c(O)c(Br)c2)[C@]2(O1)O[C@]1(OC(=O)C=C1c1cc(Br)c(O)c(Br)c1)C(c1ccc(O)c(Br)c1)=C2c1ccc(O)cc1`: the IC50 was found to be 12.2 µM.

As to `O=C1C=C(c2ccc(O)cc2)[C@]2(O1)O[C@@]1(OC(=O)C=C1c1ccc(O)cc1)C(c1ccc(O)cc1)=C2c1ccc(O)cc1`, the half-inhibitory concentration (IC50) is > 10 µM.

Turning to `O=C1C=C(c2cc(Br)c(O)c(Br)c2)[C@]2(O1)O[C@]1(OC(=O)C=C1c1ccc(O)cc1)C(c1ccc(O)c(Br)c1)=C2c1ccc(O)cc1`, the IC50 is > 10 µM.

The target of another experiment is Alpha-synuclein (Homo sapiens) (UniProt P37840). Put plainly: Inhibition of alpha-Synuclein (unknown origin) aggregation assessed as times difference in midpoint of aggregation at compound to protein molar ratio of 5:1 incubated for 36 hrs under shaking condition and measured every 6 hrs by Thioflavin T based fluorescence assay relative to control.
Conditions: not given
In short, it runs like this: as §1
On to `O=C1C=C(c2ccc(O)cc2)[C@]2(O1)O[C@]1(OC(=O)C=C1c1ccc(O)c(Br)c1)C(c1ccc(O)cc1)=C2c1ccc(O)cc1`, for which the TIME stood at 4 h.

`O=C1C=C(c2ccc(O)cc2)[C@]2(O1)O[C@@]1(OC(=O)C=C1c1ccc(O)cc1)C(c1ccc(O)cc1)=C2c1ccc(O)cc1`: the TIME came to 2.3 h.

As to `O=C(O[C@@H]1Cc2c(O)cc(O)cc2O[C@@H]1c1cc(O)c(O)c(O)c1)c1cc(O)c(O)c(O)c1`, the TIME worked out at 11.1 h.

The target is the same in another experiment. Nature of the experiment: Inhibition of alpha-Synuclein (unknown origin) aggregation at compound to protein molar ratio of 1:1 incubated for 36 hrs under shaking condition and measured every 6 hrs by Thioflavin T based fluorescence assay relative to control. As to conditions: concentration not given here. The procedure, abridged: as §1
On to `O=C1C=C(c2ccc(O)cc2)[C@]2(O1)O[C@]1(OC(=O)C=C1c1ccc(O)c(Br)c1)C(c1ccc(O)cc1)=C2c1ccc(O)cc1`, for which the inhibition was determined as 39%.

For `O=C1C=C(c2ccc(O)cc2)[C@]2(O1)O[C@@]1(OC(=O)C=C1c1ccc(O)cc1)C(c1ccc(O)cc1)=C2c1ccc(O)cc1`, the inhibition was found to be 22.1%.
